Data on one sequence can be found in publication PMC6335142 (Korean Journal for Food Science of Animal Resources, 2018).

The nature of experiment [1]: Oxygen radical absorbance capacity. It counts as biochemical. In a few lines: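 Sample or trolox standard mixed with 80 nM fluorescein and held 15 min at 37℃, then 150 mM AAPH added. Fluorescence (ex 480, em 520 nm) recorded every minute at 37℃. Net AUC was converted through a trolox regression and reported as μmol trolox equivalent. RP-HPLC fractions (C18, 0–40% acetonitrile in 0.1% TFA, 215 nm) were lyophilized and taken up in 75 mM phosphate buffer. Values given as means and SEM with Tukey test.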

Another experiment deals with HCT116 cells. Description: MTT cell viability / proliferation assay in HCT116 cells. It is filed as cell-based, human. To be noted: 24 h. The gist of the method: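 HCT116 cells grown in RPMI1640 with 10% FBS and 1% antibiotics at 37℃, 5% CO2, then seeded at 2×10^4 cells/well and left 24 h. Peptide added at 0–250 μg/mL for 24 h. MTT was added to a final 0.5 mg/mL for 4 h, and the formazan was dissolved in DMSO and read at 540 nm. Data given as means and SEM, with GLM ANOVA and Tukey test, p<0.05.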

For experiment [2], the system named is ERK, JNK and p38 MAP kinase. Description: Western blot of MAP kinase. It counts as cell-based, human. To be noted: 24 h, HCT116 cells. In a few lines: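 HCT116 cells seeded at 2×10^5 cells/well, incubated overnight at 37℃, then given peptide at varying concentrations for 24 h. Cells washed in dPBS and lysed on ice in pH 8.0 NaCl/Tris/NP40 buffer with protease inhibitors. 15 μg protein run on 10% SDS-PAGE and blotted to PVDF, blocked in 5% BSA. Blots probed overnight at 4℃ with total and phospho ERK, JNK, p38 and β-actin antibodies (1:200), then HRP secondary. Detection by ECL chemiluminescence.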
(In western blotting, separated proteins are transferred to a membrane and probed.)

Marks after values point to notes of the source that are not given here. Where no end group is shown, it is not given here.

As to “CCCCSVQK (cysteine pairing not given here) [P3]”, in experiment [1] (each 2-mL fraction lyophilized and re-dissolved in 0.5 mL 75 mM phosphate buffer), the “ORAC value of RP-HPLC fraction” value is 94.21 μmol of TE. The ORAC in experiment [1] (fluorescein 80 nM, AAPH 150 mM, 37℃, trolox standard, means, SEM 4.662) is 202.66^a µM TE/g of dry matter. For the same sequence, the “Growth of HCT116 cells” value in the experiment with HCT116 cells (0–250 μg/mL) is reported as “inhibited the growth of HCT116 cells in a dose-dependent manner”. Further, in the experiment with HCT116 cells (250 μg/mL), the “Inhibition of HCT116 cell proliferation” value was found to be 25.24%. For the same sequence, in the experiment with HCT116 cells (250 μg/mL, vs control), the “Inhibition of HCT116 cells (as printed in results text)” value is listed as 74.76%. The p38 phosphorylation entry in experiment [2] (0, 50, 100 and 250 μg/mL) is “significantly phosphorylated by P3 with dose dependent”. Moreover, the ERK phosphorylation result in experiment [2] (50 μg/mL) is given as “activated”. Moreover, the JNK phosphorylation entry in experiment [2] (100 and 250 μg/mL) was “significantly activated”.
